Sampled rows, rich in hits. Any-hit rate of the full collection: about 3.9%.
SR-BI HDL uptake = inhibitors of mouse SR-BI mediated HDL lipid uptake; Q61009; ldlA[mSR-BI] CHO cells, DiI-HDL uptake fluorescence, 3 h; inhibition, % at 12.5 µM; actives 0.96% (n = 320,000); AID 488896;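 active = mean replicate inhibition of at least 70% and a set share of replicates each scoring 70 or more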;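 note: 0% = median of neutral control wells and 100% = median of positive control wells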
HIF activator = HIF pathway transcriptional activation | U2OS HRE-luciferase reporter, luminescence; normalized: DMSO 0%, desferrioxamine 100% | activation, % at 7.5 µM (by protocol) | actives 0.32% (n = 300,000) | AID 1910;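 active = mean activation of at least 10% of the iron chelator positive control signal, with at least half of replicates also reaching 10%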
AHR act = activators of human aryl hydrocarbon receptor; actives 2.5% (n = 320,000); activation, % at 5 µM; AHR-responsive luciferase reporter cells, luminescence; P35869; in the data active = activation above about 47%;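 note: 0% = vehicle wells and 100% = reference agonist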
SR-BI uptake up = SR-BI HDL lipid transfer activation. AID 504775. activation, % at 12.5 µM. CHO ldlA[mSR-BI] cells, DiI-HDL uptake fluorescence, 3 h; 100 = double the neutral-control signal. actives 0.096% (n = 320,000);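 active = mean replicate activation of at least 60% and every replicate at or above 60%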;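 note: 0% = median plate neutral-control signal and 100% = twice that signal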
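Test system: SR-BI-overexpressing, LDLR-lacking CHO cells; Also added: labelled HDL, 10 µg/mL; Measured by: bottom-read cell fluorescence after medium removal, ex 550/em 595 nm; Timing: 3 h uptake period with compound, 37 °C; Buffer or medium: F12, 0.5% BSA, 25 mM HEPES; Doses: single compound concentration, delivered by pin transfer.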
FXN GAA850 act = activators of GAA850 frataxin (FXN) promoter. HEK293 lucGAA850 FXN promoter luciferase reporter, 24 h; percent of 10 µM SAHA response. activation, % at 6 µM. actives 0.56% (n = 360,000). AID 540364;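 active = activation above the average of all compounds screened plus 3 SD, cutoff fixed separately per campaign, cut at about 7.5% in these data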;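 note: 0% = DMSO wells and 100% = 10 µM SAHA wells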
ABCB6 inh 2 = human ABCB6 transporter inhibition. K562-ABCB6 porphyrin accumulation, flow cytometry, 1 h; stronger effect = lower value. actives 0.19% (n = 360,000). fluorescence ratio to DMSO, % at 10 µM. Q9NP58;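 active = fluorescence ratio to DMSO below 75%, the collection mean minus 3 SD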;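 note: signal is porphyrin accumulated inside mitochondria; 100% equals median channel fluorescence of DMSO control wells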
Target sequence (Q9NP58 whole entry, looked up): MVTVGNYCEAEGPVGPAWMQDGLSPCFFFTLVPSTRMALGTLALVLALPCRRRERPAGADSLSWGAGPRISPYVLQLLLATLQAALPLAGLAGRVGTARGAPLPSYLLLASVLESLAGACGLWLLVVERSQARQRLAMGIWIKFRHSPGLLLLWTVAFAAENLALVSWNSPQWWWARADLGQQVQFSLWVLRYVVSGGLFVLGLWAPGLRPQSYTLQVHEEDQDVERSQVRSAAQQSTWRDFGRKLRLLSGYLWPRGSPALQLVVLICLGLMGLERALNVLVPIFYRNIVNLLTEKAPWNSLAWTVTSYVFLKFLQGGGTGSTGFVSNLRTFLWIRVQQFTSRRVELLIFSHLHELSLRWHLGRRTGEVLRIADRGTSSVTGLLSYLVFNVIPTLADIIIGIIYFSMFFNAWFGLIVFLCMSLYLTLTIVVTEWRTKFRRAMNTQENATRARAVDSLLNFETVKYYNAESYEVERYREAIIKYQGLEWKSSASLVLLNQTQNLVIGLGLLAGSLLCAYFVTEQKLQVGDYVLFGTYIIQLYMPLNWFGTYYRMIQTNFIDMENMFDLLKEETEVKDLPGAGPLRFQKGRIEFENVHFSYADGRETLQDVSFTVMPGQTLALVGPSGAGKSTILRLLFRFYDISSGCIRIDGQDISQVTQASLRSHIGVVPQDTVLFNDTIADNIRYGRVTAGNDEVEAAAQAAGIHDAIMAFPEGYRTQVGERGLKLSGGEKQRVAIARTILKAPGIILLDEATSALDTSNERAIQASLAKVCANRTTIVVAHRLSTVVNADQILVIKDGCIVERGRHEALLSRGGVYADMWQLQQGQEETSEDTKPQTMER
AHR act confirm = human AHR activation, confirmation | shares compounds with AHR act | human cells, AHR-responsive luciferase reporter, luminescence | activation, % at 9 µM | actives 87% (n = 2,300); in the data active = activation above about 49%;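 note: HepG2 hepatoma cells carrying a DRE-driven firefly luciferase reporter; 0% = vehicle wells and 100% = reference agonist wells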
PXR act counter = PXR activation, counter-screen for AHR activators. shares compounds with AHR act. activation, % at 11.6 µM. cell-based PXR reporter, luciferase luminescence. actives 88% (n = 2,300); in the data active = activation above about 11%;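 note: human hepatoma DPX-2 cells expressing full-length human PXR; 0% = DMSO and 100% = reference agonist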
* marks the source's active call; other numbers are inactive results; . = not tested or not shown.

SMILES | SR-BI HDL uptake | HIF activator | AHR act | SR-BI uptake up | FXN GAA850 act | ABCB6 inh 2 | AHR act confirm | PXR act counter
Nc1cccc(-c2nc3ccccc3s2)c1 | 2.0 | 2.4 | 115.9* | -2.0 | 3.5 | 99.0 | 96.3* | 8.0
CCn1c2ccc(C)cc2c2nnc(NN)nc21 | 43.4 | 1.0 | 2.7 | -43.4 | -1.7 | 103.0 | . | .
O=C(NNC(=S)Nc1ccccc1)c1cc(Br)ccc1Cl | -19.9 | 0.1 | 102.7* | 19.9 | -0.1 | 96.0 | 91.1* | 83.3*
COc1ccccc1NC(=O)Nc1cccnc1 | -6.8 | . | 122.2* | 6.8 | -2.1 | 101.0 | 93.2* | .
C=CCNC(=O)c1cc(-c2cccnc2)nc2ccccc12 | 1.2 | -0.4 | 6.6 | -1.2 | -1.0 | 104.0 | . | .
CC(=O)Nc1cccc(NC(=O)c2cccc3cccnc23)c1 | 3.8 | 0.5 | 123.9* | -3.8 | -0.9 | 101.0 | 100.9* | 55.6*
COc1ccc(C(=O)Nc2ccc(Cl)c(Cl)c2)c(OC)n1 | 7.3 | 2.1 | 21.5 | -7.3 | 7.4 | 103.0 | . | .
Cc1cc(Br)c(OCc2ccc(C(=O)N/N=C3\CC4CC=CC34)cc2)c(Br)c1 (centres undefined) | 84.1* | 0.1 | 105.3* | -84.1 | 1.7 | 103.0 | 78.7* | 11.5*
CC(=O)OC(C(=O)Nc1nccs1)c1ccccc1 (centres undefined) | 12.3 | 0.7 | -0.1 | -12.3 | -0.3 | 102.0 | . | .
Cc1cc(C)n2nc(SCC(=O)N3CCc4ccccc43)nc2n1 | -8.1 | 2.4 | 38.1 | 8.1 | 2.2 | 90.0 | . | .
CCc1cccc(CC)c1NC(=O)CSc1nc2ccc(N3C(=O)C4C5C=CC(C5)C4C3=O)cc2s1 (centres undefined) | 61.4 | -1.0 | 125.5* | -61.4 | -1.7 | 90.0 | 53.0* | 68.9*
COCCn1c(=NC(=O)/C=C/c2ccccc2Cl)sc2cc(NC(C)=O)ccc21 | 57.9 | 0.1 | 31.0 | -57.9 | -0.6 | 102.0 | . | .
Cc1cc(NCCCn2ccnc2)n2c(nc3ccccc32)c1C#N | -9.1 | 0.4 | 103.7* | 9.1 | 0.7 | 103.0 | 79.5* | 16.2*
Cc1cc(-c2ccc(Br)cc2)n2nc(C)cc2n1 | . | . | . | . | 3.0 | 75.0 | . | .
Cc1ccc2nc(SCC(=O)Nc3ccc4c(c3)OCCO4)[nH]c2c1 | -2.6 | 0.6 | 22.4 | 2.6 | -0.3 | 88.0 | . | .
Cc1cc(C)n2nc(-c3ccc(Cl)cc3)cc2n1 | 41.9 | 1.5 | 98.0* | -41.9 | 3.9 | 109.0 | 120.0* | 27.5*
COc1ccc(NC(=O)CSCC(=O)Nc2cc(Cl)ccc2N2CCOCC2)cc1 | 63.9 | -1.3 | 4.1 | -63.9 | 1.0 | 124.0 | . | .
O=C1NC(c2cccs2)Nc2sc3c(c21)CCCC3 (centres undefined) | 24.1 | 1.2 | 92.7* | -24.1 | 4.2 | 103.0 | 128.1* | 36.9*
Cc1c(-c2ccc(Br)cc2)nc2ccccn12 | 18.4 | 3.0 | 165.2* | -18.4 | 7.2 | 99.0 | 171.6* | 14.5*
COc1ccc(C)cc1NS(=O)(=O)c1cn(C)nc1C | -8.1 | -0.1 | -0.8 | 8.1 | 2.0 | 97.0 | . | .
Cc1[nH]n(C(N)=S)c(=O)c1N=Nc1ccc(Br)cc1 | 2.4 | 4.3 | 107.9* | -2.4 | 1.5 | 100.0 | 134.5* | 39.5*
COc1ccc(N2CCN(C(=O)c3cc4c(-c5ccc(Cl)cc5)nn(C)c4s3)CC2)cc1 | -5.9 | . | 90.1* | 5.9 | 0.9 | 101.0 | 121.3* | 33.1*
COc1ccc(CCC(=O)Nc2cc(S(C)(=O)=O)ccc2Cl)cc1 | 17.7 | -0.4 | -0.4 | -17.7 | -1.0 | 104.0 | . | .
COc1ccc(NC(=O)c2cc(-c3ccccc3)on2)cc1OC | 33.5 | -7.9 | -2.4 | -33.5 | -0.1 | 98.0 | . | .
O=C(N/N=C/c1ccc(F)cc1)c1ccccc1 | -2.9 | 3.2 | 7.8 | 2.9 | 4.1 | 94.0 | . | .
SMILES | SR-BI HDL uptake | HIF activator | AHR act | SR-BI uptake up | FXN GAA850 act | ABCB6 inh 2 | AHR act confirm | PXR act counter
O=C(/C=C/c1ccc(F)cc1)N1CCc2ccccc2C1 | -11.7 | . | 100.0* | 11.7 | 3.4 | 102.0 | 135.8* | 59.6*
Cc1cccc(CC2S/C(=N/c3ccccn3)NC2=O)c1 (centres undefined) | 6.4 | 0.2 | 7.0 | -6.4 | -0.9 | 100.0 | . | .
O=C(Nc1ccc(Br)cc1)c1cccc(N2C(=O)C3CCCCC3C2=O)c1 (centres undefined) | 31.6 | 0.4 | 114.0* | -31.6 | -0.8 | 108.0 | 19.2 | 17.8*
C(=N\Nc1nc2ccccc2[nH]1)/c1ccncc1 | -8.8 | 2.8 | 107.8* | 8.8 | 2.0 | 88.0 | 114.3* | 10.8*
Cc1cccc(NC(=O)C2CCCN(c3cnccn3)C2)c1 (centres undefined) | 15.9 | -0.4 | 87.8* | -15.9 | -0.8 | 94.0 | 70.4* | 31.6*
O=C(Nc1ccc(Br)cc1F)c1cccnc1 | -5.0 | 0.4 | 125.6* | 5.0 | 1.2 | 94.0 | 59.9* | 26.2*
Clc1ccc2nc3c4ccccc4cnn3c2c1 | -10.2 | 1.8 | 105.0* | 10.2 | 7.5 | 101.0 | 89.6* | 4.0
COc1ccc(Nc2nccc(-c3ccc(C#N)cc3)n2)cc1 | 37.0 | 0.6 | 80.3* | -37.0 | 0.7 | 93.0 | 54.2* | 16.0*
CCCc1c(C(=O)Nc2ccc(F)cc2F)cnn1-c1ccccc1 | -6.3 | 0.1 | 82.8* | 6.3 | -0.8 | 98.0 | 90.6* | 71.2*
Clc1ccc(C(CCN2CCCC2)Cc2ccccc2)cc1 (centres undefined) | . | 0.0 | 0.2 | . | 0.6 | 96.0 | . | .
Cc1nc(NC(=O)c2ccc(Cl)cc2)nc2cc3c(cc12)OCO3 | -37.0 | 0.1 | 91.3* | 37.0 | 2.6 | 107.0 | 71.0* | 16.7*
CC(=O)c1ccc(C(=O)Nc2sc3c(c2C(N)=O)CCN(Cc2ccccc2)C3)cc1 | 33.3 | -0.1 | 4.8 | -33.3 | -1.9 | 104.0 | . | .
CC(C(C(=O)N1CCCCC1)N1CCCCC1)N1CCCCC1 (centres undefined) | -5.6 | . | . | 5.6 | -1.4 | 105.0 | . | .
CCCCCn1c(=O)c(C(=O)OCC)c(O)c2ccccc21 | -25.5 | -0.3 | 9.8 | 25.5 | -0.6 | 101.0 | . | .
COc1ccc(OC)c(-c2nnc3n2N=C(c2ccc(OC)c(OC)c2)CS3)c1 | -19.5 | . | 41.2 | 19.5 | 1.0 | 103.0 | . | .
CCNC(=S)N/N=C/c1cccc(/C=N/NC(=S)NCC)c1 | -5.3 | -0.6 | 8.8 | 5.3 | 2.1 | 95.0 | . | .
Cc1ccc(-c2cc(C(=O)NCCCN3CCOCC3)no2)cc1 | -2.7 | -2.8 | -5.3 | 2.7 | -8.9 | 100.0 | . | .
CCOc1ccccc1C(=O)Nc1cccc(-c2ccc(N3CCOCC3)nn2)c1 | 55.5 | 3.0 | 12.8 | -55.5 | 3.9 | 96.0 | . | .
O=C(Nc1cc(-c2nc3ncccc3o2)ccc1Cl)c1cccs1 | 21.8 | 0.1 | 133.7* | -21.8 | -1.5 | 88.0 | 97.5* | 47.0*
COc1ccccc1N=CC1=C(O)CC(c2ccccc2)CC1=O (centres undefined) | 27.5 | 0.9 | 100.0* | -26.9 | -2.4 | 104.0 | 93.7* | 12.8*

Screening data as filed in PubChem.
